Calls of active or inactive are those of the source. The calls are words filed in the database; no cut-off is given here.
Tests used:
[1] = tested on: Mus musculus; experiment: Anticonvulsant activity in albino CF1 mouse assessed as protection against subcutaneous metrazol-induced seizures at 30 mg/kg, ip after 4 hrs; format: functional, organism-based; design: dose 30 mg/kg
Method in brief: (§1)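 Mice dosed ip at 30, 100 or 300 mg/kg, then tested 0.5 h and 4 h after administration in the MES or scMet test. Protection was recorded as animals protected over animals tested. Neurotoxicity was recorded as motor impairment or sedation, as animals affected over animals tested.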

[2] = tested on: Mus musculus; experiment: Anticonvulsant activity in albino CF1 mouse assessed as protection against subcutaneous metrazol-induced seizures at 100 mg/kg, ip after 0.5 hrs; format: functional, organism-based; design: dose 100 mg/kg; method in brief: as §1
[3] = tested on: Mus musculus; experiment: Anticonvulsant activity in albino CF1 mouse assessed as protection against maximal electroshock-induced seizures at 100 mg/kg, ip after 4 hrs; format: functional, organism-based; design: dose 100 mg/kg; method in brief: as §1
[4] = tested on: Rattus norvegicus; experiment: Neurotoxicity in pilocarpine-induced status epilepticus Sprague-Dawley albino rat model assessed as minimal motor impairment at 300 mg/kg, ip after 4 hrs by rotarod test; format: toxicity, organism-based; design: dose 300 mg/kg, route intraperitoneal; conditions: in vivo
Method in brief: (§2)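 Rat pilocarpine status epilepticus model: test carbamate given at 0 or 30 min after the first observed Racine stage 3 motor seizure, which marks SE onset. Neurotoxicity was scored within the same model.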

[5] = tested on: Mus musculus; experiment: Neurotoxicity in albino CF1 mouse assessed as minimal motor impairment at 300 mg/kg, ip after 4 hrs by rotarod test; format: toxicity, organism-based; design: dose 300 mg/kg, route intraperitoneal; conditions: in vivo; method in brief: as §1
[6] = tested on: Rattus norvegicus; experiment: Neurotoxicity in pilocarpine-induced status epilepticus Sprague-Dawley albino rat model assessed as minimal motor impairment at 30 mg/kg, ip after 2 hrs by rotarod test; format: toxicity, organism-based; design: dose 30 mg/kg, route intraperitoneal; conditions: in vivo; method in brief: as §2
[7] = tested on: Mus musculus; experiment: Anticonvulsant activity in albino CF1 mouse assessed as protection against maximal electroshock-induced seizures at 30 mg/kg, ip after 4 hrs; format: functional, organism-based; design: dose 30 mg/kg; method in brief: as §1
[8] = tested on: Mus musculus; experiment: Anticonvulsant activity in albino CF1 mouse assessed as protection against maximal electroshock-induced seizures at 300 mg/kg, ip after 4 hrs; format: functional, organism-based; design: dose 300 mg/kg; method in brief: as §1
[9] = tested on: Mus musculus; experiment: Anticonvulsant activity in albino CF1 mouse assessed as protection against maximal electroshock-induced seizures at 300 mg/kg, ip after 0.5 hrs; format: functional, organism-based; design: dose 300 mg/kg; method in brief: as §1
[10] = tested on: Rattus norvegicus; experiment: Neurotoxicity in pilocarpine-induced status epilepticus Sprague-Dawley albino rat model assessed as minimal motor impairment at 100 mg/kg, ip after 0.5 hrs by rotarod test; format: toxicity, organism-based; design: dose 100 mg/kg, route intraperitoneal; conditions: in vivo
[11] = tested on: Rattus norvegicus; experiment: Neurotoxicity in pilocarpine-induced status epilepticus Sprague-Dawley albino rat model assessed as minimal motor impairment at 100 mg/kg, ip after 0.25 hr by rotarod test; format: toxicity, organism-based; design: dose 100 mg/kg, route intraperitoneal; conditions: in vivo
[12] = tested on: Mus musculus; experiment: Anticonvulsant activity in albino CF1 mouse assessed as protection against subcutaneous metrazol-induced seizures at 100 mg/kg, ip after 4 hrs; format: functional, organism-based; design: dose 100 mg/kg; method in brief: as §1
[13] = tested on: Rattus norvegicus; experiment: Neurotoxicity in pilocarpine-induced status epilepticus Sprague-Dawley albino rat model assessed as minimal motor impairment at 100 mg/kg, ip after 2 hrs by rotarod test; format: toxicity, organism-based; design: dose 100 mg/kg, route intraperitoneal; conditions: in vivo
[14] = tested on: Mus musculus; experiment: Anticonvulsant activity in albino CF1 mouse assessed as protection against maximal electroshock-induced seizures at 30 mg/kg, ip after 0.5 hrs; format: functional, organism-based; design: dose 30 mg/kg; method in brief: as §1
[15] = tested on: Rattus norvegicus; experiment: Neurotoxicity in pilocarpine-induced status epilepticus Sprague-Dawley albino rat model assessed as minimal motor impairment at 300 mg/kg, ip after 2 hrs by rotarod test; format: toxicity, organism-based; design: dose 300 mg/kg, route intraperitoneal; conditions: in vivo; method in brief: as §2
[16] = tested on: Rattus norvegicus; experiment: Neurotoxicity in pilocarpine-induced status epilepticus Sprague-Dawley albino rat model assessed as minimal motor impairment at 300 mg/kg, ip after 0.25 hr by rotarod test; format: toxicity, organism-based; design: dose 300 mg/kg, route intraperitoneal; conditions: in vivo; method in brief: as §2
[17] = tested on: Mus musculus; experiment: Neurotoxicity in albino CF1 mouse assessed as minimal motor impairment at 30 mg/kg, ip after 0.5 hrs by rotarod test; format: toxicity, organism-based; design: dose 30 mg/kg, route intraperitoneal; conditions: in vivo; method in brief: as §1
[18] = tested on: Rattus norvegicus; experiment: Anticonvulsant activity in Sprague-Dawley albino rat assessed as protection against maximal electroshock-induced seizures at 30 mg/kg, po after 1 hr; format: functional, organism-based; design: dose 30 mg/kg
Method in brief: (§3)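 Rats dosed orally. Anti-MES protection was scored as animals protected over animals tested at each time after dosing. Neurotoxicity was scored as motor impairment or sedation, as animals affected over animals tested.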

[19] = tested on: Mus musculus; experiment: Anticonvulsant activity in albino CF1 mouse assessed as protection against subcutaneous metrazol-induced seizures at 30 mg/kg, ip after 0.5 hrs; format: functional, organism-based; design: dose 30 mg/kg; method in brief: as §1
[20] = tested on: Rattus norvegicus; experiment: Neurotoxicity in pilocarpine-induced status epilepticus Sprague-Dawley albino rat model assessed as minimal motor impairment at 30 mg/kg, ip after 0.5 hrs by rotarod test; format: toxicity, organism-based; design: dose 30 mg/kg, route intraperitoneal; conditions: in vivo; method in brief: as §2
[21] = tested on: Mus musculus; experiment: Neurotoxicity in albino CF1 mouse assessed as minimal motor impairment at 100 mg/kg, ip after 4 hrs by rotarod test; format: toxicity, organism-based; design: dose 100 mg/kg, route intraperitoneal; conditions: in vivo; method in brief: as §1
[22] = tested on: Rattus norvegicus; experiment: Neurotoxicity in pilocarpine-induced status epilepticus Sprague-Dawley albino rat model assessed as minimal motor impairment at 30 mg/kg, ip after 4 hrs by rotarod test; format: toxicity, organism-based; design: dose 30 mg/kg, route intraperitoneal; conditions: in vivo; method in brief: as §2
[23] = tested on: Rattus norvegicus; experiment: Neurotoxicity in Sprague-Dawley albino rat assessed as minimal motor impairment at 30 mg/kg, po by rotarod test; format: toxicity, organism-based; design: dose 30 mg/kg, route oral; conditions: in vivo; method in brief: as §3
[24] = tested on: Mus musculus; experiment: Neurotoxicity in albino CF1 mouse assessed as minimal motor impairment at 30 mg/kg, ip after 4 hrs by rotarod test; format: toxicity, organism-based; design: dose 30 mg/kg, route intraperitoneal; conditions: in vivo; method in brief: as §1
[25] = tested on: Mus musculus; experiment: Anticonvulsant activity in albino CF1 mouse assessed as protection against subcutaneous metrazol-induced seizures at 300 mg/kg, ip after 0.5 hrs; format: functional, organism-based; design: dose 300 mg/kg; method in brief: as §1
[26] = tested on: Rattus norvegicus; experiment: Neurotoxicity in pilocarpine-induced status epilepticus Sprague-Dawley albino rat model assessed as minimal motor impairment at 100 mg/kg, ip after 1 hr by rotarod test; format: toxicity, organism-based; design: dose 100 mg/kg, route intraperitoneal; conditions: in vivo
[27] = tested on: Rattus norvegicus; experiment: Neurotoxicity in pilocarpine-induced status epilepticus Sprague-Dawley albino rat model assessed as minimal motor impairment at 100 mg/kg, ip after 4 hrs by rotarod test; format: toxicity, organism-based; design: dose 100 mg/kg, route intraperitoneal; conditions: in vivo
[28] = tested on: Rattus norvegicus; experiment: Neurotoxicity in pilocarpine-induced status epilepticus Sprague-Dawley albino rat model assessed as minimal motor impairment at 30 mg/kg, ip after 1 hr by rotarod test; format: toxicity, organism-based; design: dose 30 mg/kg, route intraperitoneal; conditions: in vivo; method in brief: as §2
[29] = tested on: Rattus norvegicus; experiment: Anticonvulsant activity in Sprague-Dawley albino rat assessed as protection against maximal electroshock-induced seizures at 30 mg/kg, po after 15 mins; format: functional, organism-based; design: dose 30 mg/kg; method in brief: as §3
[30] = tested on: Mus musculus; experiment: Anticonvulsant activity in albino CF1 mouse assessed as protection against subcutaneous metrazol-induced seizures at 300 mg/kg, ip after 4 hrs; format: functional, organism-based; design: dose 300 mg/kg; method in brief: as §1
[31] = tested on: Rattus norvegicus; experiment: Neurotoxicity in pilocarpine-induced status epilepticus Sprague-Dawley albino rat model assessed as minimal motor impairment at 30 mg/kg, ip after 0.25 hr by rotarod test; format: toxicity, organism-based; design: dose 30 mg/kg, route intraperitoneal; conditions: in vivo; method in brief: as §2
[32] = tested on: Rattus norvegicus; experiment: Anticonvulsant activity in Sprague-Dawley albino rat assessed as protection against maximal electroshock-induced seizures at 30 mg/kg, po after 30 mins; format: functional, organism-based; design: dose 30 mg/kg; method in brief: as §3
[33] = tested on: Rattus norvegicus; experiment: Neurotoxicity in pilocarpine-induced status epilepticus Sprague-Dawley albino rat model assessed as minimal motor impairment at 300 mg/kg, ip after 0.5 hrs by rotarod test; format: toxicity, organism-based; design: dose 300 mg/kg, route intraperitoneal; conditions: in vivo; method in brief: as §2
[34] = tested on: Rattus norvegicus; experiment: Anticonvulsant activity in Sprague-Dawley albino rat assessed as protection against maximal electroshock-induced seizures at 30 mg/kg, po after 4 hrs; format: functional, organism-based; design: dose 30 mg/kg; method in brief: as §3
[35] = tested on: Rattus norvegicus; experiment: Anticonvulsant activity in Sprague-Dawley albino rat assessed as protection against pilocarpine-induced status epilepticus at 65 mg/kg, ip; format: functional, organism-based; design: dose 65 mg/kg
Method in brief: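 Pilocarpine status epilepticus model in rats. Number and severity of convulsive seizures were observed behaviourally.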

[36] = tested on: Mus musculus; experiment: Neurotoxicity in albino CF1 mouse assessed as minimal motor impairment at 300 mg/kg, ip after 0.5 hrs by rotarod test; format: toxicity, organism-based; design: dose 300 mg/kg, route intraperitoneal; conditions: in vivo; method in brief: as §1
[37] = tested on: Rattus norvegicus; experiment: Anticonvulsant activity in Sprague-Dawley albino rat assessed as protection against maximal electroshock-induced seizures at 30 mg/kg, po after 2 hrs; format: functional, organism-based; design: dose 30 mg/kg; method in brief: as §3
[38] = tested on: Rattus norvegicus; experiment: Protective index, ratio of TD50 for po dosed Sprague-Dawley albino rat by rotarod test to ED50 for po dosed Sprague-Dawley albino rat by maximal electroshock seizures test; format: functional
Method in brief: (§4)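 Protective index calculated as TD50/ED50, with TD50 and ED50 taken from the same species and dosing route.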

[39] = tested on: Rattus norvegicus; experiment: Anticonvulsant activity in po dosed Sprague-Dawley albino rat assessed as protection against maximal electroshock-induced seizures; format: functional
Method in brief: (§5)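 Quantitative testing: rats dosed orally or ip in MES and scMet tests, and mice dosed ip, including the 6 Hz (32 mA) psychomotor seizure test. ED50 and TD50 were reported in mg/kg with ranges in parentheses. Protective index was calculated as TD50/ED50.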

[40] = tested on: Rattus norvegicus; experiment: Anticonvulsant activity in po dosed Sprague-Dawley albino rat assessed as protection against subcutaneous metrazol-induced seizures; format: functional; method in brief: as §5
[41] = Neurotoxicity in po dosed Sprague-Dawley albino rat assessed as minimal motor impairment by rotarod test; format: toxicity, organism-based; conditions: in vivo
Method in brief: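 Rats dosed orally; 4 rats per time point after dosing. Neurotoxicity was scored as motor impairment or sedation and reported as number of animals affected over number tested.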

[42] = tested on: Rattus norvegicus; experiment: Protective index, ratio of TD50 for po dosed Sprague-Dawley albino rat by rotarod test to ED50 for po dosed Sprague-Dawley albino rat by subcutaneous metrazol seizures test; format: functional; method in brief: as §4

Compound: CCC(C)CCOC(N)=O (racemic)
- Activity [1]: inactive
- Activity [2]: inactive
- Activity [3]: inactive
- Activity [4]: Non-toxic
- Activity [5]: Non-toxic
- Activity [6]: Non-toxic
- Activity [7]: inactive
- Activity [8]: inactive
- Activity [9]: Active
- Activity [10]: Toxic
- Activity [11]: Toxic
- Activity [12]: inactive
- Activity [13]: Non-toxic
- Activity [14]: inactive
- Activity [15]: Non-toxic
- Activity [16]: Toxic
- Activity [17]: Non-toxic
- Activity [18]: inactive
- Activity [19]: inactive
- Activity [20]: Non-toxic
- Activity [21]: Non-toxic
- Activity [22]: Non-toxic
- Activity [23]: Non-toxic
- Activity [24]: Non-toxic
- Activity [25]: inactive
- Activity [26]: Non-toxic
- Activity [27]: Non-toxic
- Activity [28]: Non-toxic
- Activity [29]: inactive
- Activity [30]: inactive
- Activity [31]: Non-toxic
- Activity [32]: inactive
- Activity [33]: Toxic
- Activity [34]: inactive
- Activity [35]: Active
- Activity [36]: Toxic
- Activity [37]: inactive

Compound: NC(=O)OC[C@@H](O)c1ccccc1Cl [CARISBAMATE]
- Ratio TD50/ED50 [38]: 18
- ED50 [39]: 8 mg/kg
- ED50 [40]: 58 mg/kg
- TD50 [41]: 137 mg/kg
- Ratio TD50/ED50 [42]: 2.4

Compound: CCCC(CCC)C(=O)O [VALPROIC ACID]
- ED50 [40]: 646 mg/kg
